697 NFkB inh – inhibitors of PMA/ionomycin-induced NF-kB reporter, 697 cells, primary screen, B-cell NF-kB inhibitor project, cell-based, luminescence, uHTS. 697 B-cell NF-kB luciferase reporter, 16 h. inhibition, % at 4 µM. actives 0.33% (n = 330,000); in the data active = inhibition above about 35%
CHOP inhibitor – inhibitors of CHOP promoter induction, primary screen, cell-based, unfolded protein response, luciferase reporter; actives 3.8% (n = 220,000); CHO-K1 CHOP-promoter luciferase, tunicamycin-induced, 15-18 h; inhibition, % at 10 µM; AID 2732, 2010;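 active = compounds that reduced the stress-induced luciferase reporter signal by more than about 70% of percent inhibition, limit read from the data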;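 also: 0% = tunicamycin plus vehicle and 100% = wells without tunicamycin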
CHOP UPR activ – activators of apoptotic CHOP UPR arm, primary screen, cell-based, CHO-CHOP luciferase reporter, luminescence, uHTS; UPR activation; percent of tunicamycin response over DMSO baseline; activation, % at 10 µM; actives 0.34% (n = 330,000); AID 449763, 2010;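 active = at 10 µM dose, activation of 40% or more, normalized to positive control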;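 also: 100% = tunicamycin at 10 µg/mL and 0% = DMSO alone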
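System: CHO-CHOP luciferase reporter cell line | Buffer or medium: F12 medium containing 10% fetal bovine serum | Doses: One dose, 10 µM in 0.5% DMSO | Times: 6 h compound exposure at 37 °C after overnight seeding | Signal: Luciferase luminescence | Read-out: % activation vs tunicamycin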
UPR XBP1 act – activators of adaptive XBP1 UPR arm, primary screen, cell-based, CHO-XBP1 luciferase reporter, luminescence, uHTS. IRE1-XBP1 UPR activation; percent of tunicamycin response, DMSO as zero. activation, % at 20 µM. actives 0.33% (n = 330,000). AID 463104, 2010;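 active = versus positive control, 20 µM dose yields 30% or more activation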;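 also: 100% = tunicamycin at 10 µg/mL and 0% = DMSO only wells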
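Assay system: CHO-XBP1 luciferase reporter cells; Schedule: 6 h treatment, 37 °C; Detection: glow luminescence from Steady-Glo reagent; Benchmarks: high control tunicamycin 10 µg/mL final, low control DMSO vehicle only.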
Gli-Sufu block – Gli-Sufu pathway antagonists, primary screen, luciferase luminescence, Sufu-KO-LIGHT cells, uHTS | actives 0.74% (n = 340,000) | AID 588413, 2011 | Sufu-KO-LIGHT fibroblasts, Gli luciferase reporter luminescence | inhibition, % at 5 µM;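 active = inhibition above about 55%, limit read from the data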;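 also: 0% = DMSO-treated cells and 100% = wells with medium but no cells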
Jurkat NFkB inh – inhibitors of induced NF-kB luciferase reporter, primary screen, TCR NF-kB activation inhibitor project, cell-based, luminescence, uHTS; AID 435003, 2010; actives 0.53% (n = 330,000); Jurkat, PMA/ionomycin-induced NF-kB luciferase reporter; inhibition, % at 4 µM; in the data active = inhibition above about 50%
Gli antag conf – Gli-SUFU pathway antagonists, confirmation, single concentration, luciferase luminescence, Sufu-KO-LIGHT cells | inhibition, % at 5 µM | actives 40% (n = 2,500) | Gli luciferase reporter | shares compounds with Gli-Sufu block;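 active = mean inhibition at 5 µM reaching about 45%, limit read from the data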;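 also: plate controls were DMSO-treated cells for no effect and wells lacking cells for full effect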
SufuKO cytotox – cytotoxicity in Sufu-KO-LIGHT cells, confirmation, cytotoxicity control for Gli-SUFU antagonist project, cell-based, ATP luminescence, single concentration. AID 651994, 2013. actives 32% (n = 2,500). cytotoxicity, % at 5 µM. shares compounds with Gli-Sufu block;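 active = mean cytotoxicity at 5 µM above about 25%, limit read from the data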;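 also: cells exposed to compound overnight for roughly 16 to 18 hours; plate controls were DMSO wells with cells for no effect and medium without cells for full effect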
Wnt3a counter – Wnt3a reporter signal inhibition, confirmation, counter-screen for Gli-SUFU antagonist project, Wnt-LIGHT cells, luminescence, single concentration; inhibition, % at 6.25 µM; shares compounds with Gli-Sufu block; Wnt3a-driven luciferase reporter; actives 20% (n = 2,500); AID 651995, 2013;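 active = mean inhibition above about 25%, limit read from the data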
An asterisk follows results filed as active; nt = not tested or not shown. In the library only some 3.9% were active in any assay of this set; here they are far more common.

SMILES | 697 NFkB inh | CHOP inhibitor | CHOP UPR activ | UPR XBP1 act | Gli-Sufu block | Jurkat NFkB inh | Gli antag conf | SufuKO cytotox | Wnt3a counter
COc1cc2c(cc1NC(=O)COCC(=O)O)oc1ccccc12 | 8 | nt | 0 | -1 | -6 | 4 | nt | nt | nt
COc1ccc(S(=O)(=O)N2CCOC2CNC(=O)C(=O)NCc2ccc(F)cc2)cc1OC (stereo not drawn) | -15 | nt | 0 | 0 | -9 | 11 | nt | nt | nt
O=C(COc1ccccc1)N[C@@H]1c2ccccc2CC[C@H]1OCc1ccccc1 | -4 | nt | 1 | -1 | 6 | nt | nt | nt | nt
O=[N+]([O-])c1cc(C=Nc2cccc3c(O)cccc23)ccc1Cl | 7 | nt | 3 | 4 | nt | 18 | nt | nt | nt
COc1cc2c(c(OC)c1OC)-c1ccc(N(C)CC(OC)OC)c(=O)cc1[C@@H](NC(C)=O)CC2 | -197 | nt | -2 | -2 | 57* | 47 | 58* | 34* | -75
CN(C)CCNC(=O)c1cccc2nc3c(ccc4ccccc43)nc12 | nt | nt | nt | nt | 34 | nt | nt | nt | nt
CCCn1c(Sc2nc3c(c(=O)[nH]c(=O)n3C)n2CCC)nc2c1c(=O)[nH]c(=O)n2C | -4 | -3 | 1 | -3 | 99* | 1 | 9 | 2 | -4
O=C(NCc1ccccc1)C12CC3CC(CC(Br)(C3)C1)C2 | 12 | nt | 2 | -6 | -4 | 2 | nt | nt | nt
N#CCOC(=O)[C@H](Cc1c[nH]c2ccccc12)NS(=O)(=O)c1ccc(Cl)cc1 | 6 | nt | -3 | -1 | 7 | 0 | nt | nt | nt
O=C(OCCOc1ccc(Cl)cc1)c1cc(S(=O)(=O)N2CCCCC2)ccc1N1CCOCC1 | nt | nt | nt | nt | 69* | nt | 68* | 32* | 26*
Cc1c(NS(=O)(=O)c2ccc(N)cc2)c(=O)n(-c2ccccc2)n1C | -57 | nt | -1 | -6 | -14 | -56 | nt | nt | nt
O=c1c(-c2ccc(Oc3ccccc3)cc2)[n+]([O-])c2ccccc2n1OCc1ccccn1 | -7 | 7 | -1 | 3 | 95* | 5 | 15 | 4 | -1
CN1/C(=C\P(=O)(N(C)C)N(C)C)C(C)(C)c2ccccc21 | -8 | 5 | -2 | -4 | 76* | 31 | 70* | 30* | 29*
COc1cc2c(c(OC)c1OC)-c1ccc(SC)c(=O)cc1C(NC(=O)C(F)(F)F)CC2 (stereo not drawn) | nt | nt | nt | nt | 51 | nt | 60* | 61* | 41*
O=C(Nc1nc2ccc(Br)cc2s1)c1ccco1 | -249 | nt | 4 | -2 | -54 | -90 | nt | nt | nt
Cc1ccc(Nc2nc3c(c(=O)[nH]2)CCCC3)cc1 | -26 | -4 | 1 | -1 | -38 | -38 | nt | nt | nt
O=C(/C=C/c1cc(Br)ccc1F)OCC(=O)N1CCOCC1 | -7 | nt | -1 | 0 | -2 | -12 | nt | nt | nt
Cc1ccc(Cn2c(N3CCN(CCO)CC3)nc3c2c(=O)n(C)c(=O)n3C)cc1 | -9 | nt | 1 | -3 | 51 | -10 | 15 | 8 | -6
NS(=O)(=O)c1ccc(CCNCc2cc(Br)ccc2OCc2ccccc2)cc1 | -18 | 40 | 1 | -1 | 55* | 13 | 31 | 4 | -10
Cc1noc(/C=C/c2ccccn2)c1[N+](=O)[O-] | -1 | nt | -2 | 2 | 99* | -1 | 16 | 29* | -18
Oc1ccc(Br)cc1-c1cc(-c2ccccc2)n[nH]1 | 5 | -5 | 2 | 3 | 13 | -7 | nt | nt | nt
Cc1cc(NC(=O)COc2ccccc2C)ccc1NC(=O)c1cccs1 | 9 | nt | 0 | 6 | 51 | 22 | 12 | 0 | -48
COc1ccc(-c2c[n+]3c(n2-c2ccccc2)CCCCC3)cc1 | -14 | -10 | 0 | 1 | 84* | -1 | 85* | 35* | 34*
NC(=O)CC(NC(=O)c1ccc(Br)cc1)c1ccc(N2CCN(c3ccccc3)CC2)c([N+](=O)[O-])c1 (stereo not drawn) | -18 | nt | -2 | 0 | 10 | -30 | nt | nt | nt
COc1ccc2nc3sc(C(=O)N4CCN(C)CC4)cc3cc2c1 | -3 | -8 | 0 | 4 | 94* | -14 | 9 | 23 | 1
SMILES | 697 NFkB inh | CHOP inhibitor | CHOP UPR activ | UPR XBP1 act | Gli-Sufu block | Jurkat NFkB inh | Gli antag conf | SufuKO cytotox | Wnt3a counter
O=C(COC(=O)CCN1C(=O)C2CC=CCC2C1=O)Nc1ccc(Cl)cc1F (stereo not drawn) | 15 | nt | -1 | 0 | -2 | 3 | nt | nt | nt
O=C(Cc1cccs1)Nc1nnc(COc2ccccc2)s1 | -1 | nt | 1 | 1 | 99* | 2 | 19 | 12 | 7
CS(=O)(=O)Cc1ccc(C(=O)NCC2(N3CCCCC3)CCCCC2)cc1 | 14 | nt | 1 | 3 | 52 | -14 | 29 | 17 | 0
O=C1CCCC2=C1C(c1ccncc1)c1c(nc(SCc3ccccc3Cl)[nH]c1=O)N2 (stereo not drawn) | 9 | 18 | 3 | -3 | -6 | 7 | nt | nt | nt
CCCc1cc2c(=O)c(-c3ccc4c(c3)OCCO4)coc2cc1OC(=O)c1ccco1 | -186 | 5 | 4 | 1 | -56 | -89 | nt | nt | nt
Cc1ccc(C)c(N2CC(O)(c3cccs3)[N+]3=C2CCCC3)c1 (stereo not drawn) | 14 | -10 | 2 | -1 | 62* | 3 | 50* | 27* | -14
Cc1ccc(S(=O)(=O)N2CCSC2)cc1C | 4 | 3 | -1 | -3 | 56* | -3 | 13 | 8 | 12
N#CC1C(=O)NC(=O)CC12CCCCC2 (stereo not drawn) | nt | nt | nt | nt | 0 | nt | nt | nt | nt
CC1(C)CC(=O)C/C(=N/NC(=O)COc2ccc3ccccc3c2Br)C1 | -9 | nt | -1 | -1 | 3 | 6 | nt | nt | nt
CCCCNc1c(-c2ccc(OC)c(Sc3ccc(OC)cc3)c2)nc2ccccn12 | -24 | nt | 4 | -7 | 54 | -4 | 57* | 26* | 3
CCOC(=O)C1(CCCc2ccccc2)CCN(Cc2nccn2CC)CC1 | -45 | 14 | -2 | 1 | 50 | -12 | 33 | 10 | -17
CC(=O)NC(Cc1ccccc1)C(=O)Oc1ccc2ccccc2c1 (stereo not drawn) | nt | nt | nt | nt | 0 | nt | nt | nt | nt
Nc1ccc(N=Nc2ccc(N)cc2)cc1 | -246 | 10 | 2 | 3 | -32 | -96 | nt | nt | nt
